Screens deposited in PubChem by several laboratories.
Runt-CBFb FRET: inhibitors of RUNX1 Runt–CBFb binding, primary screen, biochemical, FRET, Cerulean-Runt, Venus-CBFb, uHTS; Runt-related transcription factor 1 (Homo sapiens) + Core-binding factor subunit beta …; Cerulean-Runt/Venus-CBFb FRET ratio 530/480, 1 h; inhibition, % at 20 µM; 220,000 compounds, 0.46% hits;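 active = inhibition over about 50% at 20 µM in the single-dose screen, limit read from the data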;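 note: 0% = DMSO wells and 100% = excess unlabeled CBFb competitor control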
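Schedule: protein complex preformed 1 h, compound exposure 1 h, room temperature, dark; test system: Cerulean-labeled Runt domain protein; amount: 100 nM per protein; buffer or medium: Tris 50 mM pH 7.5, KCl, K2SO4, 0.01% BSA; read-out: loss of energy transfer signal; detection: FRET fluorescence; controls: 5 µM unlabeled CBFb as full-inhibition high control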
PKD1 kinase inh: inhibitors of human PKD1 kinase, biochemical, fluorescence polarization; Serine/threonine-protein kinase D1 (Homo sapiens), Q15139; PKD1 kinase fluorescence polarization assay; inhibition, % (no concentration beside the values); 200,000 compounds, 0.056% hits; AID 797, 2007
EBV gp42 block: Epstein-Barr virus gp42 inhibitors, primary screen, biochemical, uHTS, fluorescence polarization; Glycoprotein 42 (Epstein-Barr virus (strain AG876)), Q1HVG2; Fluorescence polarization binding assay, mP read-out; inhibition, % (tested at 21.74 µM); 220,000 compounds, 0.42% hits
Target sequence (Q1HVG2 whole entry, looked up): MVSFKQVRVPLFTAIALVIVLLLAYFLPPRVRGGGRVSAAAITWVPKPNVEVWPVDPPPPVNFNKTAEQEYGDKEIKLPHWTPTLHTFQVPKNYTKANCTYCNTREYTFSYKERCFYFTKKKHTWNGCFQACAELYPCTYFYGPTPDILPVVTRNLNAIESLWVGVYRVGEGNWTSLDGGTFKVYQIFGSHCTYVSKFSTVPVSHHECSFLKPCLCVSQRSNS
RanGTP-Imp inh: inhibitors of RanGTP-importin-beta interaction, primary screen, biochemical, FRET, CFP-Ran, YFP-importin-beta, homogeneous; 300,000 compounds, 1.1% hits; cell-free CFP-Ran/YFP-importin-beta FRET ratio; inhibition, % (test concentration not listed);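 active = more than half of the replicate wells show a fall in the fluorescence ratio signal beyond about 16%, limit read from the data, passing the limit was not always enough; inconclusive = exactly half of the replicate wells pass the set limit; inactive = fewer than half of replicates pass the limit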;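 note: 0% = DMSO wells and 100% = Ran loaded with GDP instead of GTP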
Runt-SMMHC FRET: inhibitors of RUNX1 Runt–CBFb-SMMHC binding, primary screen, biochemical, FRET, Cerulean-Runt, Venus-CBFb-SMMHC, uHTS; Runt-related transcription factor 1 (Homo sapiens) + Core-binding factor subunit beta …; inhibition, % at 20 µM; 220,000 compounds, 0.74% hits; Cerulean-Runt/Venus-CBFb-SMMHC FRET ratio 530/480, 1 h; AID 1434, 2008;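 active = mean inhibition across duplicate retests at 20 µM reaching about 50%, limit read from the data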;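 note: 0% = DMSO wells and 100% = wells with excess untagged CBFb-SMMHC; inhibitors lower the FRET ratio by blocking Runt binding to CBFb-SMMHC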
MEX-5 binding: MEX-5 zinc finger RNA-binding disruptors – biochemical, C. elegans, fluorescence polarization, MLPCN library, primary screen. Zinc finger protein mex-5 (Caenorhabditis elegans), Q9XUB2. MEX-5/FITC-TCR2 RNA binding; hits give low values. activity score (negative = inhibition of binding), % at 10 µM. 300,000 compounds, 0.38% hits;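 active = inhibition past about -25% in most replicates, and total fluorescence under double the plate's negative control median, limit read from the data; inconclusive = replicates evenly split on the limit, or fluorescence at least double controls; inactive = too little inhibition in most replicates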;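 note: 0% = DMSO and -100% = 5 µM competing unlabeled TCR2 RNA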
* hit, by the source's call; ? = inconclusive; · = no result shown. Rows were chosen to be rich in hits. Some 2% of all compounds tested hit in one or more screens of this group. Cut-off read from the data, not from the text of the source, unless noted: active = inhibition above about 50%; inactive = the rest.

SMILES | Runt-CBFb FRET | PKD1 kinase inh | EBV gp42 block | RanGTP-Imp inh | Runt-SMMHC FRET | MEX-5 binding
O=C(C1CCC(=O)N(C2CC2)C1)N1CCC(Oc2cccc(C(F)(F)F)c2)CC1 (stereo not drawn) | · | · | · | -5 | · | 3
CC(C)N1CCc2c(sc(NC(=O)C3CCCCC3)c2C(N)=O)C1 | · | · | · | 134* | · | -1
CC1CCc2c(sc(Nc3nc4c(F)cccc4s3)c2C(N)=O)C1 (stereo not drawn) | 127* | -4 | -25 | 170* | 86* | -2
CCOC(=O)C1CCN(c2nc3ccccc3nc2C(C#N)C(=O)OCCOC)CC1 (stereo not drawn) | 1 | 0 | 42 | ? | 6 | -12
CCOC(=O)/C(C#N)=C1/C=C(C)NC(c2ccccc2O)=N1 | 25 | -20 | -10 | 3 | 61* | -2
O=c1[nH]c(-c2ccccc2)cnc1-c1ccccc1 | · | · | · | 0 | · | -5
O=C(Nc1nccs1)c1ccc(S(=O)(=O)N2CCOCC2)cc1 | 2 | 3 | -11 | -3 | 3 | 3
O=C(Nn1c(O)c(C=C2N=c3ccccc3=N2)sc1=S)c1ccccc1 | 2 | 0 | 9 | -2 | -13 | -1
N#CCc1cnc2ccccc2n1 | 1 | · | -6 | 29* | -5 | -2
Cc1ccc2oc(=O)c(/C=C(\O)CC(C)C)nc2c1 | 1 | 11 | -14 | 0 | 1 | ?
O=C(NNC(=O)C1[C@H]2CCCC[C@@H]12)c1ccc(=O)oc1 (stereo partly drawn) | 28 | · | -12 | 0 | 82* | -6
COC(=O)c1cc2c(s1)-c1cc(F)ccc1OC2 | 9 | · | 0 | 6 | 19 | -1
CCCCN(C)CC(O)Cn1cc(/C=C/C(=O)c2ccc(OCC)cc2)c2ccccc21 (stereo not drawn) | · | · | · | 25* | · | 3
COc1ccc(C2SCC(=O)N2Cc2ccccc2)cc1 (stereo not drawn) | · | · | · | 2 | · | 0
CCN(CC)CCCNC(=O)CCC(=O)NNc1nc2ccccc2c2nc(C)nn12 | 1 | -2 | -6 | 2 | -1 | -54*
O=c1[nH]c2ccccc2nc1/C=C(\O)c1cccs1 | -1 | -5 | 44 | · | -15 | -5
CCOC(=O)N1CCC(NC(=O)c2ccc3c(c2)N(Cc2ccc(C)cc2)CCS3)CC1 | -2 | -1 | 5 | 0 | 2 | -3
O=C(COc1ccccc1Cl)Nc1ccc(CN2CCCCC2)cc1 | -1 | -4 | 2 | 31* | -2 | 0
CCc1ccc(-c2csc3[n+]2CCN3C(C)=O)cc1 | 4 | -2 | 2 | 1 | 31 | -1
CC(=O)c1ccc2noc(-c3ccccc3)c2c1 | · | 1 | 11 | 2 | · | -3
CCOC(=O)C1C(c2ccc(OC)cc2)N(C)OC1(O)C(F)(F)F (stereo not drawn) | 0 | -4 | 1 | 22* | 2 | -6
COCCNC(=O)c1c(N)n(CCC2=CCCCC2)c2nc3ccccc3nc12 | 38 | 3 | 18 | 68* | 58* | -4
Cn1nnnc1NCc1cccc(Cl)c1Cl | 0 | -5 | -8 | 8 | -2 | 2
Cc1nc(S/C(=C/c2ccc(-c3ccc(C(=O)O)cc3)o2)C(=O)O)n[nH]1 | -12 | · | -20 | 6 | -72 | -80*
Cc1cc(C)n(-c2ccnc3cc(Cl)ccc23)n1 | · | · | · | -1 | · | 2
COc1ccccc1-c1c(C#N)c(N)nc2c1CCc1ccccc1-2 | 10 | -1 | 16 | 20* | 20 | -2
